Assay results published in PMC11134341 (Chemical Science, 2024).

Assays:
[1] = system: CYP199A4 F182A/P90A; test: H2O2-dependent O-demethylation of benzoic acid derivatives, F182A/P90A; format: biochemical, Rhodopseudomonas palustris; conditions: catalyzed by F182A/P90A; P450 1 μM, substrate 2 mM, H2O2 10 mM, Tris-HCl pH 7.4, 30 °C
Summary of the method: (§1)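 Purified CYP199A4 double mutant (1 μM), a methoxy-substituted benzoic acid substrate (2 mM) and H2O2 (10 mM, the only oxidant) in Tris–HCl pH 7.4 at 30 °C. Demethylation and further-oxidation products are quantified against a benzophenone internal standard and expressed as turnover number per P450.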

[2] = system: CYP199A4 F182A/D251H; test: H2O2-dependent O-demethylation, F182A/D251H; format: biochemical, Rhodopseudomonas palustris
Summary of the method: (§2)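 Enzyme (1 μM) is reacted with methoxy-substituted benzoic acid substrate (2 mM) and H2O2 (10 mM) as sole oxidant, in Tris–HCl pH 7.4 at 30 °C. Demethylation products are quantified chromatographically against a benzophenone internal standard, and activity is expressed as turnover number.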

[3] = system: CYP199A4 F182A/D251E; test: H2O2-dependent O-demethylation, F182A/D251E; format: biochemical, Rhodopseudomonas palustris
Summary of the method: as §2

[4] = system: CYP199A4 (wild type); conditions: WT CYP199A4; cited from earlier work
[5] = system: engineered CYP199A4 peroxygenase variants; test: O-demethylation by the library of engineered CYP199A4 peroxygenase variants; format: biochemical, Rhodopseudomonas palustris; conditions: H2O2-dependent reaction
[6] = system: CYP199A4 F182A/V355A; test: H2O2-dependent O-demethylation of benzoic acid derivatives, F182A/V355A; format: biochemical, Rhodopseudomonas palustris; conditions: catalyzed by F182A/V355A
Summary of the method: as §1

[7] = target: T1, CYP199A4 F182A (Rhodopseudomonas palustris, UniProt Q2IU02, F183A); test: UV-visible spectral titration of substrate binding
T1 sequence (Q2IU02 1-410 F183A): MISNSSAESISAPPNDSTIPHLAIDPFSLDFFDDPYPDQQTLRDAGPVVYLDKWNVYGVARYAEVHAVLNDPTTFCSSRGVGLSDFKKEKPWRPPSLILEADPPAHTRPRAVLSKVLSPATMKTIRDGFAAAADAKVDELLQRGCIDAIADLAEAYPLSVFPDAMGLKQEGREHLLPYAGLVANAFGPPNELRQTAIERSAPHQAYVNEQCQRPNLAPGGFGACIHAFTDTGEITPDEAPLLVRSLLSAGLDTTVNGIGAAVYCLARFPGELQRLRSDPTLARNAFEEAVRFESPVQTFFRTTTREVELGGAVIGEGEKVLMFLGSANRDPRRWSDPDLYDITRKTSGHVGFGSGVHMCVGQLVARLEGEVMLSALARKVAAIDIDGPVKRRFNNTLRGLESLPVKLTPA

Compound: COc1ccc(C(=O)O)cc1 [Compound 1, 4-methoxybenzoic acid]
- TON of demethylation product [1]: 1100 μM (μM P450)^−1
- reduction of catalytic activity compared with F182A [2]: 50 fold
- reduction of catalytic activity compared with F182A [3]: 50 fold
- catalytic turnover number (TON) of H2O2-dependent demethylation [4]: 6 μM (μM P450)^−1

Compound: COc1cccc(C(=O)O)c1 [Compound 2, 3-methoxybenzoic acid]
- O-demethylation / conversion by the examined CYP199A4 variants (in words) [5]: can be demethylated

Compound: COc1ccccc1C(=O)O [Compound 3, 2-methoxybenzoic acid]
- O-demethylation / conversion by the examined CYP199A4 variants (in words) [5]: no reaction product was detected

Compound: COc1cc(OC)cc(C(=O)O)c1 [Compound 6, 3,5-dimethoxybenzoic acid]
- O-demethylation / conversion by the examined CYP199A4 variants (in words) [5]: can be demethylated

Compound: COc1ccc(OC)c(C(=O)O)c1 [Compound 7, 2,5-dimethoxybenzoic acid]
- O-demethylation / conversion by the examined CYP199A4 variants (in words) [5]: not converted

Compound: COc1cccc(C(=O)O)c1OC [Compound 8, 2,3-dimethoxybenzoic acid]
- O-demethylation / conversion by the examined CYP199A4 variants (in words) [5]: not converted

Compound: COc1cc(C(=O)O)cc(OC)c1OC [Compound 9, 3,4,5-trimethoxy benzoic acid]
- O-demethylation / conversion by the examined CYP199A4 variants (in words) [5]: no conversions detected

Compound: COc1ccc(C(=O)O)cc1C [Compound 11, 3-methyl-4-methoxybenzoic acid]
- TON of demethylation ([6]; P450 1 μM, substrate 2 mM, H2O2 10 mM, Tris-HCl pH 7.4, 30 °C): 1290 μM (μM P450)^−1

Compound: COc1c(C)cc(C(=O)O)cc1C [Compound 12, 3,5-dimethyl-4-methoxy benzoic acid]
- Kd [7]: 123 µM
- product formed (in words) ([6]; H2O2-dependent reaction): a single product (not 3,5-dimethyl-4-hydroxybenzoic acid)

Compound: COc1c(Cl)cc(C(=O)O)cc1Cl [Compound 15, 3,5-dichloro-4-methoxy benzoic acid]
- O-demethylation / conversion by the examined CYP199A4 variants (in words) [5]: no conversions detected

Compound: COc1ccc(C(=O)O)cc1[N+](=O)[O-] [Compound 17, 4-methoxy-3-nitrobenzoic acid]
- TON of demethylation product [1]: 926 μM (μM P450)^−1
- TON of over-oxidation product 4,5-dihydroxy-3-nitrobenzoic acid [1]: 416 μM (μM P450)^−1

Compound: COc1cc(C(=O)O)ccc1O [Compound 20, 4-hydroxy-3-methoxybenzoic acid]
- O-demethylation / conversion by the examined CYP199A4 variants (in words) [5]: not demethylated

Compound: COc1cc(C(=O)O)cc(OC)c1O [Compound 21, 4-hydroxy-3,5-dimethoxybenzoic acid]
- O-demethylation / conversion by the examined CYP199A4 variants (in words) [5]: did not convert
